Data set [1] deals with T1, Urotensin-2 receptor (Homo sapiens, UniProt Q9UKP6).
T1 sequence (Q9UKP6 whole entry): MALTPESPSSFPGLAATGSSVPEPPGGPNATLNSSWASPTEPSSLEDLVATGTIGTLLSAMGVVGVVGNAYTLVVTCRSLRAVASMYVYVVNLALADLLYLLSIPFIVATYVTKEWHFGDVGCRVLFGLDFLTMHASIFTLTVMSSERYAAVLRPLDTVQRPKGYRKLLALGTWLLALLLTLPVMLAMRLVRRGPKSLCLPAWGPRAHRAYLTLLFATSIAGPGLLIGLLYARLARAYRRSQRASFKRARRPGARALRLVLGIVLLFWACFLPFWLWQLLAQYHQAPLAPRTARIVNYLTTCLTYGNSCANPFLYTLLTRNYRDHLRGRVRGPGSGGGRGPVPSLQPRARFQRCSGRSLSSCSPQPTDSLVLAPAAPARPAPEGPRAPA
As to the kind of experiment: Displacement of [125I-Tyr9]-U-II from human U-IIR expressed in HEK293-A cells incubated for 30 mins by gamma counting based competition radioligand binding assay. Type of data set: cell-based. In general terms: Loss of bound radioactivity is the signal in a displacement assay; it reports binding, not function.

Data set [2] deals with Somatostatin receptor type 2 (Homo sapiens, UniProt P30874). As to the kind of experiment: Displacement of [125I-Tyr11]-SS14 from human SSTR2 expressed in HEK293-A cells incubated for 30 mins by gamma counting based competition radioligand binding assay. Type of data set: cell-based. The gist of the method: (§1)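 Competition binding on HEK293A cells overexpressing the given human SSTR subtype, seeded overnight. Binding buffer: 50 mM Tris-HCl pH 7.4, 5 mM MgCl2, 1 mM CaCl, 0.5% BSA, protease inhibitors. 100000 cpm [125I-Tyr11]-SS14 (chloramine-T iodinated, HPLC-purified) with varying competitor, 30 min at 37 °C. Cells washed four times in cold buffer, lysed in 1 N NaOH, gamma counted. Mean ± SD, three experiments in duplicate.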

Data set [3] deals with Somatostatin receptor type 1 (Homo sapiens, UniProt P30872). As to the kind of experiment: Displacement of [125I-Tyr11]-SS14 from human SSTR1 expressed in HEK293-A cells incubated for 30 mins by gamma counting based competition radioligand binding assay. It counts as cell-based. The gist of the method: as §1
For data set [4], the target named is Somatostatin receptor type 3 (Homo sapiens, UniProt P32745). As to the kind of experiment: Displacement of [125I-Tyr11]-SS14 from human SSTR3 expressed in HEK293-A cells incubated for 30 mins by gamma counting based competition radioligand binding assay. It counts as cell-based. The gist of the method:
as §1

Data set [5] can be described thus: Half life in 25% human serum by RP-HPLC analysis. It counts as ADME, cell-free. The gist of the method:
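Peptide at 50 μg/mL final in RPMI with 25% (v/v) human serum, pre-equilibrated at 37 °C. Samples taken at set times into 6% TCA, iced 15 min, spun at 18000g. Supernatant run on C18 RP-HPLC, 25–80% acetonitrile gradient over 15 min at 30 °C, absorbance at 214 and 280 nm.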

Data set [6] addresses T1, Urotensin-2 receptor. As to the kind of experiment: Agonist activity at human U-IIR expressed in HEK293-A cells by Fluo4-AM dye based intracellular calcium mobilization assay. It counts as functional, cell-based. In general terms: Calcium flux is commonly read through the fluorescence of an indicator in the cells.
The target in data set [7] is Somatostatin receptor type 5 (Homo sapiens, UniProt P35346). As to the kind of experiment: Displacement of [125I-Tyr11]-SS14 from human SSTR5 expressed in HEK293-A cells incubated for 30 mins by gamma counting based competition radioligand binding assay. Type of data set: cell-based. The gist of the method:
as §1

Data set [8] has as its target T2, Urotensin-2 receptor (Homo sapiens) (UniProt Q9UKP6).
T2 sequence (whole entry): T1 sequence (Q9UKP6 whole entry)
As to the kind of experiment: Agonist activity at human U-IIR expressed in HEK293-A cells at 500 nM by Fluo4-AM dye based intracellular calcium mobilization assay relative to control. The following applies: filed as agonist, dose nM 500.

Data set [9] has as its target T2, Urotensin-2 receptor (Homo sapiens). As to the kind of experiment: Agonist activity at human U-IIR expressed in HEK293-A cells at 500 nM by Fluo4-AM dye based intracellular calcium mobilization assay relative to control. The note with it: filed as agonist. Type of data set: functional, cell-based.

The structures appear in SMILES notation. pEC50, pIC50: −log10 of the molar value. Peptide text beside a SMILES is read from it.

Sequence of Somatostatin receptor type 5 (P35346 whole entry): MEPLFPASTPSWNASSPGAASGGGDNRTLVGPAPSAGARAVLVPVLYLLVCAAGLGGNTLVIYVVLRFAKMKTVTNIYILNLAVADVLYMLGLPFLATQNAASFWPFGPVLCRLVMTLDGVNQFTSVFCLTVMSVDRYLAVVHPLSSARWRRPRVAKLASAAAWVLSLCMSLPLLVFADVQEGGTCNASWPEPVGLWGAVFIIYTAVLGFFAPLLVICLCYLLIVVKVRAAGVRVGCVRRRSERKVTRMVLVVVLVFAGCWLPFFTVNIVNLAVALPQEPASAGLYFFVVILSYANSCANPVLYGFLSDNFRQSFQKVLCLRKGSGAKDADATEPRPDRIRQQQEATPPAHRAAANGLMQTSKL
Sequence of Somatostatin receptor type 1 (P30872 whole entry): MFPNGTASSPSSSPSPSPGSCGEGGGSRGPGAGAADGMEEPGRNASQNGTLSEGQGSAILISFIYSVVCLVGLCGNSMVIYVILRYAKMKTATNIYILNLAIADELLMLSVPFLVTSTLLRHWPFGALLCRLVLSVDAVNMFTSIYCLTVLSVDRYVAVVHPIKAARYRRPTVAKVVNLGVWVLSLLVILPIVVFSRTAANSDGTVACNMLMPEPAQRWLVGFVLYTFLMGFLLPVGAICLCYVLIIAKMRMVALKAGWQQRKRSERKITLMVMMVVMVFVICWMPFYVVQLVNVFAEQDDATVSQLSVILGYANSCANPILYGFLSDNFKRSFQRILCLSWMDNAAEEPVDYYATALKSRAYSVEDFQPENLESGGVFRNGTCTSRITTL
Sequence of Somatostatin receptor type 2 (P30874 whole entry): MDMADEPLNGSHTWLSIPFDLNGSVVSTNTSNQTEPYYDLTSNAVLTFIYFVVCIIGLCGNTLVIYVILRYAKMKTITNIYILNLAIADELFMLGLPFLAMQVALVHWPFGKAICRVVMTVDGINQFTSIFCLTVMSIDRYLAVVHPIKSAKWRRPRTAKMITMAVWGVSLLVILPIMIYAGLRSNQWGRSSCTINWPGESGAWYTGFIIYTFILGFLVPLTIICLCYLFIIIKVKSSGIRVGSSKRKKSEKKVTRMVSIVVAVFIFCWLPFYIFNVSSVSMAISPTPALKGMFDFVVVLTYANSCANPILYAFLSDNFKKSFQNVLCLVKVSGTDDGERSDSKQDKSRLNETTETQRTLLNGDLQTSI
Sequence of Somatostatin receptor type 3 (P32745 whole entry): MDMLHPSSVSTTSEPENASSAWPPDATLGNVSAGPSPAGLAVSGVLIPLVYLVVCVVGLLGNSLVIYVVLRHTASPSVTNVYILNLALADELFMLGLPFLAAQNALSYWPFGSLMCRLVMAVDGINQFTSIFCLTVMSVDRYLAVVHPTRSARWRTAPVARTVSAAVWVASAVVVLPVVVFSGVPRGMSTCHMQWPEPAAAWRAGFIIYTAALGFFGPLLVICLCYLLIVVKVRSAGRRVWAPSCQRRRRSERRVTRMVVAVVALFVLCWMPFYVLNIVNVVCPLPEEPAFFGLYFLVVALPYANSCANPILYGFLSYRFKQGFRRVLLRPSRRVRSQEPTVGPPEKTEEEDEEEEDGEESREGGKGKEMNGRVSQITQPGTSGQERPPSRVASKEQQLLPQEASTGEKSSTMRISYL

The term pIC50 denotes the IC50 on a negative log10 scale, so that one unit is a factor of ten. A low value points to a high IC50. Usually half-life stands for how long it takes for the measured level to halve. Low values mean fast loss, high ones slow loss. In general, pEC50 refers to the EC50 on a negative log10 scale, so that one unit is a factor of ten. As for `CC(C)[C@H](NC(=O)[C@@H]1CSSC[C@H](NC(=O)[C@H](CC(=O)O)NC(=O)[C@@H]2CCCN2C(=O)[C@@H](NC(=O)[C@@H](N)CCC(=O)O)[C@@H](C)O)C(=O)N[C@@H](Cc2ccccc2)C(=O)N[C@@H](Cc2c[nH]c3ccccc23)C(=O)N[C@@H](CCCCN)C(=O)N[C@@H](Cc2ccc(O)cc2)C(=O)N1)C(N)=O`, the pIC50 at Urotensin-2 receptor [1] was 8.70; in data set [2] it was 5.53; in data set [3], 4.98; in data set [4] it was 5.06; in [7], 5.12. The compound also yielded a half-life in data set [5] of 3.48 h. Besides, the pEC50 on Urotensin-2 receptor [6] is 8.84.

With `CC[C@H](NC(=O)[C@H](Cc1ccc(O)c([N+](=O)[O-])c1)NC(=O)[C@H](CCCCN)NC(=O)[C@H](Cc1c[nH]c2ccccc12)NC(=O)[C@H](Cc1c[nH]c2ccccc12)NC(=O)[C@H](N)CC(N)=O)C(N)=O`, the pIC50 at Urotensin-2 receptor [1] is 6.22; in data set [2] it was 4.43; in [3], 5.17; in data set [4] it was 5.22; in [7], 4.55. In [5], the half-life is 22 h. On Urotensin-2 receptor [6], the pEC50 was 8.32.

Consider `CC(=O)N[C@@H](Cc1ccccc1)C(=O)N[C@@H](Cc1c[nH]c2ccccc12)C(=O)N[C@@H](CCCCN)C(=O)N[C@@H](Cc1ccc(O)cc1)C(N)=O` (Ac-FWKY-NH2), for which the %max in data set [8] and in data set [9] was 57% in each case.

Source of the values: ChEMBL document CHEMBL4715795, “Urolinin: The First Linear Peptidic Urotensin-II Receptor Agonist” (J Med Chem, 2016).
